Measurements reported in ChEMBL document CHEMBL4609999, “Novel alkoxyamide-based histone deacetylase inhibitors reverse cisplatin resistance in chemoresistant cancer cells” (Bioorg Med Chem, 2020).
Active and inactive are the calls of the source. The calls are words filed in the database; no cut-off is given here.

Assays:
[1] = biological target: Histone deacetylase; assay: Inhibition of HDAC in human A2780 cells; assay type: cell-based
[2] = biological target: T1, Histone deacetylase 8 (Homo sapiens, UniProt Q9BY41); assay: Inhibition of recombinant human HDAC8
T1 sequence (Q9BY41 whole entry): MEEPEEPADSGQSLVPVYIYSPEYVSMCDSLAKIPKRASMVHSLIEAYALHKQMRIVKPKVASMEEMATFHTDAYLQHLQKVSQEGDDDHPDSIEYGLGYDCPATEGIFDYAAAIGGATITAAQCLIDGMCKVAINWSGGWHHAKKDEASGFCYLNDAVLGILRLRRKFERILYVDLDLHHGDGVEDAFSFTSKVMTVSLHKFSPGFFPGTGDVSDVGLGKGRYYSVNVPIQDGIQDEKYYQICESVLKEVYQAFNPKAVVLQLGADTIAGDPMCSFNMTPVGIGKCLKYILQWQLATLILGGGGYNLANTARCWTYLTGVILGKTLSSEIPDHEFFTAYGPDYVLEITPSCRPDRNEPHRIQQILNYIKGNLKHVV

[3] = biological target: Histone deacetylase 4 (Homo sapiens, UniProt P56524); assay: Inhibition of recombinant human HDAC4
Sequence of Histone deacetylase 4 (P56524 whole entry): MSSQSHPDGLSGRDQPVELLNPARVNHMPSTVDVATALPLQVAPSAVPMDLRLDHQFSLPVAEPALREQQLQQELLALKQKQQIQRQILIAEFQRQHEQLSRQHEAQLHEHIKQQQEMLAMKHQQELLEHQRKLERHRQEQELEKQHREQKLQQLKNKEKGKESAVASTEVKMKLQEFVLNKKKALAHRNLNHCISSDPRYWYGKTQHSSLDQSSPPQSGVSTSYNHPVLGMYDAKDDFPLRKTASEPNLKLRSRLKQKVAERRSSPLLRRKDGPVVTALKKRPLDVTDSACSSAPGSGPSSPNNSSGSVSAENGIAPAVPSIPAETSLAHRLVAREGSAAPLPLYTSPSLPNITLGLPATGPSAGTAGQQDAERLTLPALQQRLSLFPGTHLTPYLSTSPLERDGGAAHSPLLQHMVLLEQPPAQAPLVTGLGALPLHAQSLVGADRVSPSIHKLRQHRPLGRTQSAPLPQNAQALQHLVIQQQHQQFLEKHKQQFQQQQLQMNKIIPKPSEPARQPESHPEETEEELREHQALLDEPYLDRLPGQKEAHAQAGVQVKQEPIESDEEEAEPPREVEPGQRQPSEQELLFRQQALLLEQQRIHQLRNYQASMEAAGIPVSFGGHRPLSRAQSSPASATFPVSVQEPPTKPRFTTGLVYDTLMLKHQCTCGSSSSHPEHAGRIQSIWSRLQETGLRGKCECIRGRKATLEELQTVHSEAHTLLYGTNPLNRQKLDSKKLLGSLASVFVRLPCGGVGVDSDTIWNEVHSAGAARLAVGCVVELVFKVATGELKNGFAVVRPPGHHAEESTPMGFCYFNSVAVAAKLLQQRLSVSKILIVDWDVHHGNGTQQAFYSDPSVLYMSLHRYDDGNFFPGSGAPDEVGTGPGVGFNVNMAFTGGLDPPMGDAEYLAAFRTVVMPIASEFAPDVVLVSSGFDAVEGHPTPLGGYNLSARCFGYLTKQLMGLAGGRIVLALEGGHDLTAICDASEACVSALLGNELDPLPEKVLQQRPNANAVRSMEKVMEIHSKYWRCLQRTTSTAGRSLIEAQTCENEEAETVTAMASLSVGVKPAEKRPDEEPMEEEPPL

[4] = test system: CAL-27; assay: Cytotoxicity against human CAL27 cells assessed as reduction in cell viability by MTT assay; assay type: functional, cell-based
[5] = biological target: T2, Protein deacetylase HDAC6 (Homo sapiens, UniProt Q9UBN7); assay: Inhibition of recombinant human HDAC6
T2 sequence (Q9UBN7 whole entry): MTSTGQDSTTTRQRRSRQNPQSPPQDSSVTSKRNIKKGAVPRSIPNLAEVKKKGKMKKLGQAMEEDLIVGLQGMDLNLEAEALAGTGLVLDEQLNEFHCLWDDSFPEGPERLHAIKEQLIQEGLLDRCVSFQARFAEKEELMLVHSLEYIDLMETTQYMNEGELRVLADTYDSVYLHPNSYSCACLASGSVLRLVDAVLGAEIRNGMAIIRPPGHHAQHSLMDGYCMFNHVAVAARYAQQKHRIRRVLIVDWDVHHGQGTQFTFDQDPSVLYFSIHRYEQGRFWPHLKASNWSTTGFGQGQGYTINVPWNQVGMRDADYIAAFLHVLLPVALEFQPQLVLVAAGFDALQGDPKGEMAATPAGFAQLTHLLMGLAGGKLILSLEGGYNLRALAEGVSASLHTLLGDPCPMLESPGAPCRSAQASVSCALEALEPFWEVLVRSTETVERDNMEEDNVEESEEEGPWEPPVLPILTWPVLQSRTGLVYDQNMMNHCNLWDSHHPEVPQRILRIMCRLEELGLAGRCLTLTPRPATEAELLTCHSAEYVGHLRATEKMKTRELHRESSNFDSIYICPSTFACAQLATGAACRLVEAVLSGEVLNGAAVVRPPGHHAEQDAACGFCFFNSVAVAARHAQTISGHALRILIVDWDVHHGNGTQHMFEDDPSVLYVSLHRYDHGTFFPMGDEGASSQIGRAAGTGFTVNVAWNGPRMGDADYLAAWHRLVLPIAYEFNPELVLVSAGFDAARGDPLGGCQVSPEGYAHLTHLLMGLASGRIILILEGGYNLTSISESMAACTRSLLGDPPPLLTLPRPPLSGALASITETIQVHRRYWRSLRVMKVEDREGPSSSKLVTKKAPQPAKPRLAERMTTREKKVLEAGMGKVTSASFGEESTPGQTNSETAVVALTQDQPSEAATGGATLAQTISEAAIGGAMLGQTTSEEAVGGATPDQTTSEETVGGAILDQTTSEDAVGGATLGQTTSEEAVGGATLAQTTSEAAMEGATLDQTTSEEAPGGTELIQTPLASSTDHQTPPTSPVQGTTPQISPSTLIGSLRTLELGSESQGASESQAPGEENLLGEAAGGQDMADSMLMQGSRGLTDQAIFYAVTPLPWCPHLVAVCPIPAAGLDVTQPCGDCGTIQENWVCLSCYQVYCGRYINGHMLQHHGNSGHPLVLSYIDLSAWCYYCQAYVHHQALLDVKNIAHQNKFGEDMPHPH

[6] = test system: A2780; assay: Cytotoxicity against human A2780 cells assessed as reduction in cell viability by MTT assay; assay type: functional, cell-based
[7] = biological target: Histone deacetylase 2 (Homo sapiens, UniProt Q92769); assay: Inhibition of recombinant human HDAC2
Sequence of Histone deacetylase 2 (Q92769 whole entry): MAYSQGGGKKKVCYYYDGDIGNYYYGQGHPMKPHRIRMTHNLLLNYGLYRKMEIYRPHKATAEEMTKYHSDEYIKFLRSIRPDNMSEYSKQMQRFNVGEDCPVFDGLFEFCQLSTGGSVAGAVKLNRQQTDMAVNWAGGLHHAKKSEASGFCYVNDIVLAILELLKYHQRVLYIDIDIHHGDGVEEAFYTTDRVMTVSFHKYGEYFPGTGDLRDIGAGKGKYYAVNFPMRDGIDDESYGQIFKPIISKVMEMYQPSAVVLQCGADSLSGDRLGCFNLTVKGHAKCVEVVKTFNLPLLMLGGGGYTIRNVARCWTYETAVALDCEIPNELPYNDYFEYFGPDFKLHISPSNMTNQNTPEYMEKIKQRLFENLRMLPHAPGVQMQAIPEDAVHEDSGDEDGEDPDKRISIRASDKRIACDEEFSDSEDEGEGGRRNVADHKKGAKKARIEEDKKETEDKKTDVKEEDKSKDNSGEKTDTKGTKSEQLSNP

[8] = biological target: Histone deacetylase; assay: Inhibition of HDAC in human Cal27 cells; assay type: cell-based; settings: cal-27
[9] = organism: Homo sapiens; assay: Induction of apoptosis in human Cal27CisR cells assessed as increase in caspase 3/7 activation at 0.8 uM incubated for 24 hrs by Hoechst 33342 staining based fluorescence assay; assay type: functional, cell-based
[10] = biological target: T3, Protein deacetylase HDAC6 (Homo sapiens) (UniProt Q9UBN7); assay: Inhibition of HDAC6 in human Cal27CisR cells assessed as increase in acetylated alpha-tubulin at 1.5 uM incubated for 24 hrs by immunoblot analysis; assay type: cell-based
T3 sequence (whole entry): T2 sequence (Q9UBN7 whole entry)
Outline: (§1)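 Cal27 and Cal27CisR cells incubated 24 h with vehicle or with inhibitor at 1.5, 3 or 5 µM. Western blot for α-tubulin, acetyl-α-tubulin and acetyl-histone H3.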

[11] = biological target: T3, Protein deacetylase HDAC6 (Homo sapiens); assay: Inhibition of HDAC6 in human CAL27 cells assessed as increase in acetylated alpha-tubulin at 1.5 uM incubated for 24 hrs by immunoblot analysis; assay type: cell-based; settings: CAL-27; outline: as §1
[12] = test system: CAL-27; assay: Potentiation of cisplatin-induced cytotoxicity against human CAL27 cells assessed as shift factor by measuring ratio of cisplatin IC50 to cisplatin IC50 in presence of compound at 0.2 uM incubated for 72 hrs followed by cisplatin addition and measured after 72 hrs by MTT assay; assay type: functional
Outline: (§2)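 MTT shift assay. Cal27 cells received HDACi at 0.2, 0.4 or 1.4 µM; Cal27CisR cells received 0.8 or 6 µM. Cells were incubated 72 h with a cisplatin range. Shift factor = cisplatin IC50 alone / cisplatin IC50 with HDACi, significance by t-test (p<0.05). Pooled mean of ≥3 experiments, each in triplicate.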

[13] = test system: CAL-27; assay: Induction of apoptosis in human CAL27 cells assessed as increase in caspase 3/7 activation at 0.4 uM incubated for 24 hrs by Hoechst 33342 staining based fluorescence assay; assay type: functional, cell-based
[14] = organism: Homo sapiens; assay: Potentiation of cisplatin-induced apoptosis in human Cal27CisR cells assessed as increase in caspase 3/7 activation at 0.8 uM incubated for 24 hrs followed by cisplatin addition by Hoechst 33342 staining based fluorescence assay; assay type: functional, cell-based
Outline: (§3)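 Cal27 cells pretreated with HDACi at 0.4, 0.8 or 2.8 µM, then 24 h more with 3 µM cisplatin. Cal27CisR cells pretreated at 0.8 or 8 µM, then 24 h with 25 µM cisplatin. 100 µM cisplatin as positive control. Active caspase 3/7 imaged by green fluorescence, nuclei counterstained with Hoechst 33342 (blue).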

[15] = Potentiation of cisplatin-induced cytotoxicity against human Cal27CisR cells assessed as shift factor by measuring ratio of cisplatin IC50 to cisplatin IC50 in presence of compound at 0.8 uM incubated for 72 hrs followed by cisplatin addition and measured after 72 hrs by MTT assay; assay type: functional; outline: as §2
[16] = biological target: T4, Class 1 histone deacetylase (Homo sapiens) (UniProt Q13547+O15379+Q92769+Q9BY41); assay: Inhibition of class 1 histone deacetylase in human Cal27CisR cells assessed as increase in H3 histone acetylation at 1.5 uM incubated for 24 hrs by immunoblot analysis; assay type: cell-based; outline: as §1
[17] = biological target: T4, Class 1 histone deacetylase (Homo sapiens); assay: Inhibition of class 1 histone deacetylase in human CAL27 cells assessed as increase in H3 histone acetylation at 1.5 uM incubated for 24 hrs by immunoblot analysis; assay type: cell-based; settings: CAL-27; outline: as §1
[18] = test system: CAL-27; assay: Potentiation of cisplatin-induced apoptosis in human CAL27 cells assessed as increase in caspase 3/7 activation at 0.4 uM incubated for 24 hrs followed by cisplatin addition by Hoechst 33342 staining based fluorescence assay; assay type: functional, cell-based; outline: as §3

SMILES | IC50 [1] | Ki [2] | Ki [3] | Ki [5] | Ki [7] | IC50 [8] | inhibition [10] | inhibition [11] | inhibition [16] | inhibition [17] | IC50 [4] | IC50 [6] | Activity [9] | PF [12] | Activity [13] | Activity [14] | PF [15] | Activity [18]
CC(C)(C)c1cc(C(=O)NOCCCCCC(=O)NO)cc(C(C)(C)C)c1 | 0.93 µM | 28.1 µM | > 100 µM | 2.15 µM | 1.57 µM | 1.3 µM |  |  |  |  | 1 µM | 1.55 µM |  |  |  |  |  | 
O=C(CCCCCONC(=O)c1cc(F)cc(F)c1)NO | 3.79 µM | 14.7 µM | > 100 µM | 0.1 µM | 0.58 µM | 3.77 µM |  |  |  |  | 7.98 µM | 13.7 µM |  |  |  |  |  | 

Compounds with a lower Ki [2], results first:

IC50 [1] | Ki [2] | Ki [3] | Ki [5] | Ki [7] | IC50 [8] | inhibition [10] | inhibition [11] | inhibition [16] | inhibition [17] | SMILES | IC50 [4] | IC50 [6] | Activity [9] | PF [12] | Activity [13] | Activity [14] | PF [15] | Activity [18]
7.2 µM | 10 µM | > 100 µM | 0.33 µM | 1.33 µM | 9.4 µM |  |  |  |  | O=C(CCCCCONC(=O)c1cc(I)cc(I)c1I)NO | 45 µM | 64 µM |  |  |  |  |  | 
1.65 µM | 4.44 µM | 31.8 µM | 0.12 µM | 0.21 µM | 1.8 µM |  |  |  |  | O=C(CCCCCONC(=O)c1cc(Br)cc(Br)c1)NO | 3.63 µM | 10.2 µM |  |  |  |  |  | 
0.83 µM | 5.69 µM | 49.2 µM | 0.03 µM | 0.06 µM | 0.45 µM | Active | Active | Active | Active | COc1cc(OC)cc(C(=O)NOCCCCCC(=O)NO)c1 | 0.72 µM | 0.89 µM | Active | 3.79 | Active | Active | 12.8 | Active
